Measured values from different studies.
Protocols differ between the studies behind these lines.
Target: Dual specificity protein kinase TTK (TTK, Homo sapiens, UniProt P33981)
Residues used in one study (P33981 1-857): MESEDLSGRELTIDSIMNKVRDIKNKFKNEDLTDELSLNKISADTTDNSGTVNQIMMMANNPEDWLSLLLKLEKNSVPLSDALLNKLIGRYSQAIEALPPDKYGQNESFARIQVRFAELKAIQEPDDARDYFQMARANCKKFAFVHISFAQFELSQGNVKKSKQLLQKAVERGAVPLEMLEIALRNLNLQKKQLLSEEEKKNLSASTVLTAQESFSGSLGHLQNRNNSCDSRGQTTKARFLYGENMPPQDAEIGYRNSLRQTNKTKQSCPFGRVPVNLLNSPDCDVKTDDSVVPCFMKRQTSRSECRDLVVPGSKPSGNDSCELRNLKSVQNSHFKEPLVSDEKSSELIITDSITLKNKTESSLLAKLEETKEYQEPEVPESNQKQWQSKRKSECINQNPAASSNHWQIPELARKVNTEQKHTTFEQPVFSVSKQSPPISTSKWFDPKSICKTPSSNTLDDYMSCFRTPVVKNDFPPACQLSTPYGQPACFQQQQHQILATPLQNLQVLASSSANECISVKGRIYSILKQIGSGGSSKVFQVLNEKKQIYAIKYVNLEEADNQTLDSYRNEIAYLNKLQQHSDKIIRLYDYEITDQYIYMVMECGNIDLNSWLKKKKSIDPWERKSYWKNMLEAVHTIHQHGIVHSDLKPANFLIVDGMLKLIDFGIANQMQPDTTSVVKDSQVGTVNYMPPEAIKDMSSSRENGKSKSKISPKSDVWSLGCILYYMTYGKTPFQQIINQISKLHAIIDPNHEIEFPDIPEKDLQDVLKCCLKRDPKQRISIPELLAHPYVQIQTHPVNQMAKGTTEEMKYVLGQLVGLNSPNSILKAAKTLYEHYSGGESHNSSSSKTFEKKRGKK

O=C(N1CCS(=O)(=O)CC1)N1C[C@H](c2ccc(OC(F)(F)F)cc2)C[C@H](c2nc(C3CC3)no2)C1
remaining binding (cell-free assay; competition with immobilised ligand; 1 µM): 82%

CC(C)(C)c1nc2c(s1)c1nc(N)ncc1c1ccc(NS(=O)(=O)c3c(F)cccc3F)c(F)c12
remaining activity (enzyme activity; inhibitor; radiometric; 1 µM): 90%

Oc1cccc(-c2nc(N3CCOCC3)c3oc4ncccc4c3n2)c1
remaining signal (cell-free assay; 0.5 µM): 93.3%

Cc1noc([C@H]2C[C@@H](c3ccc(C(F)(F)F)cc3)CN(C(=O)N3CCS(=O)(=O)C3)C2)n1
remaining binding (cell-free assay; competition with immobilised ligand; 1 µM): 100%

FC(F)(F)Oc1cccc(-c2cnc3ccc(-c4ccncc4)nn23)c1
activity vs control (enzyme activity; inhibitor; radiometric; 5 µM): 67%

COc1cc(Nc2cnc(C#N)c(O[C@H](C)CN(C)C)n2)ncc1-c1cnn(C)c1
remaining activity (enzyme activity; inhibitor; radiometric; 10 µM): 74%

Cc1nccc(COC(=O)N2C[C@@H]3[C@@H](CNC(=O)c4ccc5[nH]nnc5c4)[C@@H]3C2)n1
remaining binding (cell-free assay; competition with immobilised ligand; 1 µM): 89%

COc1cc(Cl)c(C(=O)N[C@@H](CN[C@H]2CC[C@@H](N)CC2)Cc2ccc(C#N)cc2)cc1-c1ccc(CN[C@H](C)c2ccc(C)cc2)o1
remaining activity (enzyme activity; inhibitor; 1 µM): 95%

NS(=O)(=O)c1cc(NC(=O)C2(c3ccccc3Cl)CC2)ccc1Oc1cccc(Cl)c1
remaining binding (cell-free assay; competition with immobilised ligand; 1 µM): 100%

C#Cc1cccc(Nc2ncnc3cc(OCCOC)c(OCCOC)cc23)c1
remaining signal (cell-free assay; 0.5 µM): 91.8%

Cn1c2c(c3ccc(Cl)c(Cl)c31)C(C#N)C1(CCN(C(=O)OC(C)(C)C)CC1)NC2=O (racemic)
ΔTm (thermal stability; DSF; 10 µM): 0 °C

COc1cc(/C=C/C(=O)CC(=O)/C=C/c2ccc(O)c(OC)c2)ccc1O
activity vs control (enzyme activity; inhibitor; 1 µM): 51%

O=C(Nc1cccnn1)N1CCC(=Cc2cccc(Oc3ccc(C(F)(F)F)cn3)c2)CC1
remaining binding (cell-free assay; competition with immobilised ligand; 1 µM): 100%

O=C1NC(=O)c2cc(Nc3ccc(F)cc3)c(Nc3ccc(F)cc3)cc21
remaining signal (cell-free assay; 0.5 µM): 95.4%

CCOCCn1cc(C(=O)Nc2ccc(-n3nc(-c4cccnc4)cc3C(F)(F)F)cn2)ccc1=O
remaining binding (cell-free assay; competition with immobilised ligand; 1 µM): 100%

Cn1c2c(c3ccc(Cl)c(Cl)c31)C(C#N)C(C)(C)NC2=O (stereo not shown)
ΔTm (thermal stability; DSF; 10 µM): 1.2 °C

Cn1c(=O)n(-c2ccc(C(C)(C)C#N)cc2)c2c3cc(-c4cnc5ccccc5c4)ccc3ncc21
remaining activity (enzyme activity; inhibitor; 10 µM): 91%

Nc1ncnc2occ(-c3ccc(NC(=O)Nc4cc(C(F)(F)F)ccc4F)cc3)c12
remaining signal (cell-free assay; 20 µM): 4.5%

CCN(CC)CCNC(=O)c1c(C)[nH]c(/C=C2\C(=O)Nc3ccc(F)cc32)c1C
remaining signal (cell-free assay; 0.5 µM): 68%

FC(F)c1nc2ccccc2n1-c1nc(N2CCOCC2)nc(N2CCOCC2)n1
remaining activity (enzyme activity; inhibitor; 10 µM): 88%

O=C(NS(=O)(=O)c1ccc(NCC2CCOCC2)c([N+](=O)[O-])c1)c1ccc(N2CCN(Cc3ccc(C(F)(F)F)cc3-c3ccc(Cl)cc3)CC2)cc1Oc1cnc2[nH]ccc2c1
remaining binding (cell-free assay; competition with immobilised ligand; 1 µM): 100%

N#CC1c2c([nH]c3c(Cl)c(Cl)ccc23)C(=O)NC12CCCCC2 (racemic)
ΔTm (thermal stability; DSF; 10 µM): 0.9 °C
